Measurements taken from ChEMBL document CHEMBL5724801, “EUbOPEN Chemogenomics Library - Multiplex” (2024).
Several values for one entry are separate records, joined by “and”; a condition that tells them apart may be missing. Identical values can stand only once.

System: U2OS
Experiment: Multiplex assay against U2OS
Assay type: toxicity, cell-based
Conditions: human
Outline: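 Values for tubulin, mitochondrial-mass and membrane-permeability phenotypes are per cents of cells with healthy nuclei. These cells were identified by CellPathfinder machine-learning gating of live cells that had been stained at seeding with Hoechst33342, BioTracker Green Microtubule Cytoskeleton Dye, MitoTracker Red and Annexin V Alexa Fluor 680 and imaged on a CQ1 microscope at 37°C and 5% CO2 after compound addition. The gating first set Hoechst high-intensity objects apart from normal cells, then split normal cells into healthy, pyknosed or fragmented nuclei, and pyknosed cells into mitotic or apoptotic.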

[1] = 12 h, 1 µM, compound concentration 1 uM
[2] = 12 h, 10 µM, compound concentration 10 uM
[3] = 24 h, 1 µM, compound concentration 1 uM
[4] = 24 h, 10 µM, compound concentration 10 uM
[5] = 48 h, 1 µM, compound concentration 1 uM
[6] = 48 h, 10 µM, compound concentration 10 uM

`CC(C)CNc1nc(N2CCN(CC3CCCOC3)CC2)ncc1C(=O)NCc1ccccc1` (stereo unspecified) was tested, and the “Population Apoptotic (%)” value [1] was 35.29% and 54.55%, the “Population Fragmented Nuclei (%)” value [1] was 1.32% and 3.94% and the “Population Healthy Nuclei (%)” value [1] was 85.22% and 78.74%. For the same compound, the “Population Hoechst High Intensity Objects (%)” value [1] was 0%, the “Population Membrane Permeable-Phenotype (%)” value [1] was 0.93% and 5% and the “Population Mitotic Cells (%)” value [1] was 64.71% and 45.45%. For the same compound, the “Population Normal (%)” value [1] was 100%, the “Population Pyknosed Nuclei (%)” value [1] was 13.46% and 17.32% and the “Population Tubulin-Different-Phenotype (%)” value [1] was 3.1% and 1%. For the same compound, the “Total Cell Count” value [1] was 379 and 127, the “Population Apoptotic (%)” value [2] was 51.14% and 36.59% and the “Population Fragmented Nuclei (%)” value [2] was 1.76% and 7.28%. The “Population Healthy Nuclei (%)” value [2] was 72.35% and 65.56%, the “Population Hoechst High Intensity Objects (%)” value [2] was 0% and the “Population Membrane Permeable-Phenotype (%)” value [2] was 22.36% and 30.3%. The “Population Mitochondria Different-Phenotype (%)” value [2] was 72.36% and 89.9%, the “Population Mitotic Cells (%)” value [2] was 48.86% and 63.41% and the “Population Normal (%)” value [2] was 100%. For the same compound, the “Population Pyknosed Nuclei (%)” value [2] was 25.88% and 27.15%, the “Population Tubulin-Different-Phenotype (%)” value [2] was 97.15% and 94.95% and the “Total Cell Count” value [2] was 340 and 151. For the same compound, the “Population Apoptotic (%)” value [3] was 43.1% and 31.82%, the “Population Fragmented Nuclei (%)” value [3] was 1.29% and 7.91% and the “Population Healthy Nuclei (%)” value [3] was 86.27% and 76.26%. For the same compound, the “Population Hoechst High Intensity Objects (%)” value [3] was 0.21% and 0%, the “Population Membrane Permeable-Phenotype (%)” value [3] was 2.49% and 9.43% and the “Population Mitotic Cells (%)” value [3] was 56.9% and 68.18%. The “Population Normal (%)” value [3] was 99.79% and 100%, the “Population Pyknosed Nuclei (%)” value [3] was 12.45% and 15.83% and the “Population Tubulin-Different-Phenotype (%)” value [3] was 3.98% and 4.72%. For the same compound, the “Population Apoptotic (%)” value [4] was 71.3% and 64%, the “Population Fragmented Nuclei (%)” value [4] was 3.28% and 4.55% and the “Population Healthy Nuclei (%)” value [4] was 67.21% and 62.99%. The “Population Hoechst High Intensity Objects (%)” value [4] was 0%, the “Population Membrane Permeable-Phenotype (%)” value [4] was 17.07% and 18.56% and the “Population Mitochondria Different-Phenotype (%)” value [4] was 81.3% and 91.75%. The “Population Mitotic Cells (%)” value [4] was 28.7% and 36%, the “Population Normal (%)” value [4] was 100% and the “Population Pyknosed Nuclei (%)” value [4] was 29.51% and 32.47%. For the same compound, the “Population Tubulin-Different-Phenotype (%)” value [4] was 97.15% and 93.81%, the “Total Cell Count” value [4] was 366 and 154 and the “Population Apoptotic (%)” value [5] was 58.06% and 46.43%. The “Population Fragmented Nuclei (%)” value [5] was 2.14% and 3.47%, the “Population Healthy Nuclei (%)” value [5] was 86.13% and 80.35% and the “Population Hoechst High Intensity Objects (%)” value [5] was 0%. The “Population Membrane Permeable-Phenotype (%)” value [5] was 1.02% and 4.32%, the “Population Mitotic Cells (%)” value [5] was 41.94% and 53.57% and the “Population Normal (%)” value [5] was 100%. The “Population Pyknosed Nuclei (%)” value [5] was 11.73% and 16.18%, the “Population Tubulin-Different-Phenotype (%)” value [5] was 2.64% and 6.47% and the “Population Apoptotic (%)” value [6] was 80.41% and 90%. For the same compound, the “Population Fragmented Nuclei (%)” value [6] was 7.04% and 6.08%, the “Population Healthy Nuclei (%)” value [6] was 55.78% and 60.14% and the “Population Hoechst High Intensity Objects (%)” value [6] was 0%. The “Population Membrane Permeable-Phenotype (%)” value [6] was 13.06% and 17.98%, the “Population Mitochondria Different-Phenotype (%)” value [6] was 79.28% and 93.26% and the “Population Mitotic Cells (%)” value [6] was 19.59% and 10%. For the same compound, the “Population Normal (%)” value [6] was 100%, the “Population Pyknosed Nuclei (%)” value [6] was 37.19% and 33.78% and the “Population Tubulin-Different-Phenotype (%)” value [6] was 96.4% and 88.76%. The “Total Cell Count” value [6] was 398 and 148.
